For five molecules, IC50 results are on record in ChEMBL document CHEMBL1157333, “Cytotoxic dihydroagarofuranoid sesquiterpenes from the stem of Microtropis fokienensis” (J Nat Prod, 2006).

One test relates to P388. The test can be described thus: Cytotoxicity against mouse P388 cells after 3 days by MTT assay. In kind it is functional, cell-based. Particulars: P388, 72 h. The essentials:
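Mouse lymphocytic leukemia cells grown in Fisher's medium with 10% heat-inactivated FCS at 37 °C, 5% CO2. Seeded at 1500 cells/well in 200 µL cultures, then given compounds in 0.5% DMSO at eight concentrations in triplicate for 3 days. MTT added, formazan dissolved in DMSO and read at 540 nm. IC50 is the concentration giving 50% absorbance reduction versus untreated cells. Assays repeated three times.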
On the technique in general: Tetrazolium assays rely on reduction of a dye to a coloured formazan, in cell work by metabolically active cells.

Another test has as its system HT-29. The test can be described thus: Cytotoxicity against human HT29 cells after 6 days by MTT assay. The format is functional, cell-based. The conditions noted are these: HT-29, 144 h. A digest of the protocol:
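Human colon carcinoma cells from ATCC kept in RPMI 1640 with 10% heat-inactivated FCS at 37 °C, 5% CO2. Plated at 1000 cells/well and exposed 6 days to eight concentrations spanning a 128-fold range, in triplicate, in 0.5% DMSO. Then 1 mg/mL MTT added for 5 h at 37 °C, formazan dissolved in DMSO, read at 540 nm. IC50 is 50% absorbance reduction versus untreated cells. Three repeats.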

Converted amounts (≈) assume the structure as drawn.

`CO[C@H](C(=O)[C@@H](O)[C@@H](C)O)[C@@H]1Cc2cc3cc(O[C@H]4C[C@@H](O[C@@H]5C[C@@H](O)[C@H](O)[C@@H](C)O5)[C@H](O)[C@@H](C)O4)c(C)c(O)c3c(O)c2C(=O)[C@H]1O[C@H]1C[C@@H](O[C@@H]2C[C@@H](O)[C@@H](O[C@@H]3C[C@](C)(O)[C@H](O)[C@@H](C)O3)[C@@H](C)O2)[C@H](O)[C@@H](C)O1` [PLICAMYCIN]: the values for the IC50 with P388 and in the test with HT-29 were 0.06 µg/mL (≈ 0.0553 µM) and 0.08 µg/mL (≈ 0.0737 µM), respectively.
As to `CC(=O)O[C@@H]1[C@H]2C[C@H](OC(=O)c3ccccc3)[C@]3(COC(=O)c4ccccc4)[C@@H](OC(C)=O)[C@@H](OC(=O)c4ccccc4)C[C@@H](C)[C@@]13OC2(C)C` [FOKIENAGAROFURAN A], the IC50 amounted to 0.032 µg/mL (≈ 0.0458 µM) with P388 and 0.054 µg/mL (≈ 0.0773 µM) in the test on HT-29.
For `CC(=O)O[C@@H]1[C@H]2C[C@H](OC(=O)c3ccccc3)[C@]3(COC(=O)CC(C)C)[C@@H](OC(C)=O)[C@@H](OC(=O)c4ccccc4)C[C@@H](C)[C@@]13OC2(C)C` the same measures were 0.051 µg/mL (≈ 0.0751 µM) and 0.082 µg/mL (≈ 0.121 µM).
For `CC(=O)O[C@H]1CC[C@@H](C)[C@]23OC(C)(C)[C@H](C[C@H](OC(=O)c4ccccc4)[C@]12COC(=O)c1ccccc1)[C@H]3OC(C)=O`, the IC50 in the test with P388 was found to be 0.043 µg/mL (≈ 0.0743 µM); in the test on HT-29, 0.071 µg/mL (≈ 0.123 µM).
For `CC(=O)O[C@H]1[C@@H](OC(=O)c2ccccc2)C[C@@H](C)[C@]23OC(C)(C)[C@H](C[C@H](OC(=O)c4ccccc4)[C@]12COC(=O)c1ccccc1)[C@H]3OC(=O)c1ccccc1` [FOKIENAGAROFURAN D], the IC50 in the test on P388 worked out at 0.036 µg/mL (≈ 0.0473 µM); in the test on HT-29, 0.058 µg/mL (≈ 0.0762 µM).

The IC50 is the concentration at which inhibition is half-maximal. High values mean weaker potency, low ones greater potency.
